Measurements from ChEMBL document CHEMBL1154293, “Sesquiterpenoids and benzofuranoids from the marine-derived fungus Aspergillus ustus 094102” (J Nat Prod, 2009).

What was measured:
A549 [1] = test: Cytotoxicity against human A549 cells after 72 hrs by SRB assay; details: A549, 72 h
HL-60 = test: Cytotoxicity against human HL60 cells after 72 hrs by MTT assay; type: functional, cell-based; details: HL-60, 72 h
In short: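 HL-60 human tumor cells were plated 24 h ahead, then given various compound concentrations continuously for 72 h. Proliferation inhibition was measured by MTT tetrazolium reduction, and IC50 was derived from the inhibition rates. Etoposide (VP-16) was the positive control.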

A549 [2] = test: Cytotoxicity against human A549 cells after 24 hrs by SRB assay; type: functional, cell-based; details: A549, 24 h

## CO[C@H]1O[C@H](C)Cc2ccc3c(c21)OC(=C(C)C)C3=O [USTUSORANE C]
A549 [1]
  IC50: > 100 µM
HL-60
  IC50: > 100 µM

## CO[C@H]1O[C@H](C)Cc2ccc3c(c21)OC(C(C)C)C3=O (stereo partly specified) [USTUSORANE D]
A549 [1]
  IC50: > 100 µM
HL-60
  IC50: > 100 µM

## CC1=CC(=O)[C@H]2C(C)(C)C[C@@H](O)C[C@]2(C)[C@@]1(O)CO [USTUSOL B]
A549 [1]
  IC50: > 100 µM
HL-60
  IC50: > 100 µM

## CC(O)C/C=C/C=C/C(=O)O[C@@H]1C=C2COC(=O)[C@]2(O)[C@@]2(C)CCCC(C)(C)[C@H]12 (stereo partly specified) [USTUSOLATE C]
A549 [1]
  IC50: 10.5 µM
HL-60
  IC50: > 100 µM

## CO[C@@H]1C=C(CO)[C@](O)(CO)[C@@]2(C)CCCC(C)(C)[C@H]12 [USTUSOL C]
A549 [1]
  IC50: > 100 µM
HL-60
  IC50: > 100 µM

## CC1(C)CCC[C@@]2(C)[C@H]1[C@H](OC(=O)/C=C/C=C/C=O)C=C1COC(=O)[C@@]12O [USTUSOLATE E]
A549 [1]
  IC50: > 100 µM
HL-60
  IC50: 9 µM

## CC1=Cc2ccc3c(c2CO1)OC(=C(C)C)C3=O [USTUSORANE B]
A549 [1]
  IC50: > 100 µM
HL-60
  IC50: > 100 µM

## CC(O)Cc1ccc2c(c1CO)OC(C(C)(C)O)C2 (stereo unspecified) [USTUSORANE E]
A549 [1]
  IC50: > 100 µM
HL-60
  IC50: 0.13 µM

## CC(C)=C1Oc2c(ccc(CC(C)O)c2CO)C1=O (stereo unspecified) [USTUSORANE A]
A549 [1]
  IC50: > 100 µM
HL-60
  IC50: > 100 µM

## CC(O)C/C=C/C=C/C=C/C(=O)OC1C=C2COC(=O)[C@]2(O)[C@@]2(C)CCCC(C)(C)[C@H]12 (stereo partly specified) [USTUSOLATE B]
A549 [1]
  IC50: > 100 µM
HL-60
  IC50: > 100 µM

## COC(/C=C/C=C/C(=O)O[C@@H]1C=C2COC(=O)[C@]2(O)[C@@]2(C)CCCC(C)(C)[C@H]12)OC [USTUSOLATE D]
A549 [1]
  IC50: > 100 µM
HL-60
  IC50: > 100 µM

## CC1=CC(=O)[C@H]2C(C)(C)[C@@H](O)CC[C@]2(C)[C@@]1(O)CO [USTUSOL A]
A549 [1]
  IC50: > 100 µM
HL-60
  IC50: > 100 µM

## CC(C)(O)C1Cc2ccc(/C=C\CO)c(CO)c2O1 (stereo unspecified)
HL-60
  IC50: > 100 µM
A549 [2]
  IC50: > 100 µM
